Measured values as given in publication PMC9636331 (Blood Advances, 2022).
Values joined by “and” are separate entries in the source; they are usually repeats but may differ in a detail not shown here. Equal entries are not always repeated. “Also recorded” adds a separate entry of the source.

Tests used:
[1] = test system: PNH patients with active hemolysis; experiment: Serum LDH levels, phase 2 study of iptacopan monotherapy; assay type: in vivo, human; conditions: cohort 2 (50/200 mg bid), until week 12
Outline: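 Primary endpoint: serum LDH reduction ≥60% from baseline, or LDH below ULN, at any time up to week 12. Baseline was the mean of the last 3 screening values before randomization. If LDH had not fallen ≥40% by day 15, the dose was to be raised from day 17, and raised further for cohort 1 at day 29, with a maximum of 200 mg twice daily.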

[2] = test system: PNH patients with active hemolysis; experiment: Hb and other markers of hemolysis; assay type: in vivo, human
Outline: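 Secondary hemolysis markers (total and free Hb, bilirubin, reticulocyte count, RBC count, haptoglobin) were measured in PNH patients over 12 weeks of twice-daily test compound. Dosing was 25 mg for 4 weeks then 100 mg (cohort 1), or 50 mg then 200 mg (cohort 2). Baseline for each variable was the mean of all pretreatment values.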

[3] = test system: PNH-type RBCs; experiment: Flow cytometry of PNH-type RBCs and C3 fragment deposition on RBCs; assay type: in vivo, human
[4] = test system: PNH patients with active hemolysis; experiment: Safety and tolerability; assay type: in vivo, human
[5] = Plasma pharmacokinetics of iptacopan; assay type: in vivo, human
Outline: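 Plasma samples were taken predose on days 2, 15, 29 and 57, and at 0.25, 1, 2, 4 and 6 h post-dose on days 29 and 57. Doses were 25/50 mg twice daily for 4 weeks, then 100/200 mg twice daily. Assay was validated LC-MS/MS, LLOQ approximately 1 ng/mL. Cmax, AUC, Ctrough and Tmax were derived noncompartmentally.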

[6] = test system: complement alternative pathway; experiment: Wieslab complement assay; assay type: in vivo, human; conditions: 200 mg twice daily; data not shown
Outline: (§1)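 Adult PNH patients, randomized 1:1, took the test compound 25 mg twice daily for 4 weeks then 100 mg twice daily (cohort 1), or 50 mg then 200 mg twice daily (cohort 2). Alternative-pathway target engagement was measured as circulating fragment Bb and by Wieslab assay. Sigmoid Emax models related both to individual steady-state Ctrough at baseline and after 4 weeks at each dose (days 29, 57).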

[7] = test system: fragment Bb; experiment: Circulating fragment of factor B; assay type: in vivo, human; conditions: after the first dose of 25 mg twice daily or higher
Outline: as §1

[8] = ref data on file, cited from earlier work
[9] = test system: PNH patients with persistent hemolysis despite ongoing treatment with eculizumab; conditions: add-on to eculizumab, week 13; cited from earlier work
[10] = until data cutoff, listed as iptacopan
[11] = nonclinical and phase 1 studies

SMILES: CCO[C@H]1CCN(Cc2c(OC)cc(C)c3[nH]ccc23)[C@H](c2ccc(C(=O)O)cc2)C1 [Iptacopan]
- LDH levels maintained by all patients [1]: < 1.5 × ULN
- Patients with Hb levels above 120 g/L ([2]; week 12, both cohorts): 5
- Patients achieving reticulocyte count ≤150 × 10^9/L, number ([2]; week 12, cohort 1): 4
- Patients achieving reticulocyte count ≤150 × 10^9/L, percent ([2]; week 12, cohort 1): 66.7%
- Patients with Hb levels above 120 g/L ([2]; week 12, cohort 1): 3
- Mean bilirubin level ([2]; week 12, cohort 1, baseline 32.4): 11.7 µmol/L
- Mean Hb level ([2]; week 12, cohort 1, baseline 88.5): 115.2 g/L
- Mean reticulocyte count ([2]; week 12, cohort 1, baseline 217.6): 1.308e+11 L⁻¹
- Patients achieving reticulocyte count ≤150 × 10^9/L, number ([2]; week 12, cohort 2): 4
- Patients achieving reticulocyte count ≤150 × 10^9/L, percent ([2]; week 12, cohort 2): 100%
- Patients with Hb levels above 120 g/L ([2]; week 12, cohort 2): 2
- Mean bilirubin level ([2]; week 12, cohort 2, baseline 35.3): 14.8 µmol/L
- Mean Hb level ([2]; week 12, cohort 2, baseline 76.9): 109.0 g/L
- Mean reticulocyte count ([2]; week 12, cohort 2, baseline 211.1): 1.048e+11 L⁻¹
- Clone size (PNH red blood cells, type II+III) (%), mean, Raw ([3]; Week 12, 25 mg/100 mg (cohort 1), baseline 33.6): 82.9%
- Clone size (PNH red blood cells, type II+III) (%), mean, Raw ([3]; Week 12, 50 mg/200 mg (cohort 2), baseline 49.1): 91.1%
- Effect on C3d deposition on RBC ([3]; both cohorts): near-total abrogation of C3d deposition on RBC
- AE by preferred term: Abdominal discomfort ([4]; 25 mg/100 mg, n = 7): 2 (28.6) n (%)
- AE by preferred term: Blood alkaline phosphatase increased ([4]; 25 mg/100 mg, n = 7): 1 (14.3) n (%)
- AE by preferred term: Cough ([4]; 25 mg/100 mg, n = 7): 2 (28.6) n (%)
- AE by preferred term: Headache ([4]; 25 mg/100 mg, n = 7): 1 (14.3) n (%)
- AE by preferred term: Oropharyngeal pain ([4]; 25 mg/100 mg, n = 7): 2 (28.6) n (%)
- AE by preferred term: Pyrexia ([4]; 25 mg/100 mg, n = 7): 2 (28.6) n (%)
- AE by preferred term: Upper respiratory tract infection ([4]; 25 mg/100 mg, n = 7): 2 (28.6) n (%)
- AEs leading to discontinuation of study treatment, number of events (nE) ([4]; 25 mg/100 mg, n = 7): 0
- AEs leading to discontinuation of study treatment, number of patients ([4]; 25 mg/100 mg, n = 7): 0 nS (%)
- AEs of mild intensity, number of events (nE) ([4]; 25 mg/100 mg, n = 7): 29
- AEs of mild intensity, number of patients ([4]; 25 mg/100 mg, n = 7): 4 (57.1) nS (%)
- AEs of moderate intensity, number of events (nE) ([4]; 25 mg/100 mg, n = 7): 2
- AEs of moderate intensity, number of patients ([4]; 25 mg/100 mg, n = 7): 1 (14.3) nS (%)
- AEs of severe/serious intensity, number of events (nE) ([4]; 25 mg/100 mg, n = 7): 0
- AEs of severe/serious intensity, number of patients ([4]; 25 mg/100 mg, n = 7): 0 nS (%)
- Study drug-related AEs leading to discontinuation of study treatment, number of events (nE) ([4]; 25 mg/100 mg, n = 7): 0
- Study drug-related AEs leading to discontinuation of study treatment, number of patients ([4]; 25 mg/100 mg, n = 7): 0 nS (%)
- Study drug-related AEs, number of events (nE) ([4]; 25 mg/100 mg, n = 7): 6
- Study drug-related AEs, number of patients ([4]; 25 mg/100 mg, n = 7): 1 (14.3) nS (%)
- Total AEs, number of events (nE) ([4]; 25 mg/100 mg, n = 7): 31
- Total AEs, number of patients ([4]; 25 mg/100 mg, n = 7): 4 (57.1) nS (%)
- AE by preferred term: Abdominal discomfort ([4]; 50 mg/200 mg, n = 6): 0 n (%)
- AE by preferred term: Blood alkaline phosphatase increased ([4]; 50 mg/200 mg, n = 6): 1 (16.7) n (%)
- AE by preferred term: Headache ([4]; 50 mg/200 mg, n = 6): 3 (50.0) n (%)
- AE by preferred term: Oropharyngeal pain ([4]; 50 mg/200 mg, n = 6): 0 n (%)
- AE by preferred term: Pyrexia ([4]; 50 mg/200 mg, n = 6): 0 n (%)
- AE by preferred term: Upper respiratory tract infection ([4]; 50 mg/200 mg, n = 6): 0 n (%)
- AEs leading to discontinuation of study treatment, number of events (nE) ([4]; 50 mg/200 mg, n = 6): 1
- AEs leading to discontinuation of study treatment, number of patients ([4]; 50 mg/200 mg, n = 6): 1 (16.7) nS (%)
- AEs of mild intensity, number of events (nE) ([4]; 50 mg/200 mg, n = 6): 6
- AEs of mild intensity, number of patients ([4]; 50 mg/200 mg, n = 6): 4 (66.7) nS (%)
- AEs of moderate intensity, number of events (nE) ([4]; 50 mg/200 mg, n = 6): 1
- AEs of moderate intensity, number of patients ([4]; 50 mg/200 mg, n = 6): 1 (16.7) nS (%)
- AEs of severe/serious intensity, number of events (nE) ([4]; 50 mg/200 mg, n = 6): 0
- AEs of severe/serious intensity, number of patients ([4]; 50 mg/200 mg, n = 6): 0 nS (%)
- Study drug-related AEs leading to discontinuation of study treatment, number of events (nE) ([4]; 50 mg/200 mg, n = 6): 1
- Study drug-related AEs leading to discontinuation of study treatment, number of patients ([4]; 50 mg/200 mg, n = 6): 1 (16.7) nS (%)
- Study drug-related AEs, number of events (nE) ([4]; 50 mg/200 mg, n = 6): 3
- Study drug-related AEs, number of patients ([4]; 50 mg/200 mg, n = 6): 3 (50.0) nS (%)
- Total AEs, number of events (nE) ([4]; 50 mg/200 mg, n = 6): 7
- Total AEs, number of patients ([4]; 50 mg/200 mg, n = 6): 5 (83.3) nS (%)
- Deaths ([4]; 13 patients, until data cutoff): No deaths
- Tolerability ([4]; 13 patients, until data cutoff): overall well-tolerated and safe
- Tolerability ([4]; 13 patients, until data cutoff, listed as iptacopan): safe and well-tolerated
- AE by preferred term: Abdominal discomfort ([4]; Total, n = 13): 2 (15.4) n (%)
- AE by preferred term: Blood alkaline phosphatase increased ([4]; Total, n = 13): 2 (15.4) n (%)
- AE by preferred term: Cough ([4]; Total, n = 13): 2 (15.4) n (%)
- AE by preferred term: Headache ([4]; Total, n = 13): 4 (30.8) n (%)
- AE by preferred term: Oropharyngeal pain ([4]; Total, n = 13): 2 (15.4) n (%)
- AE by preferred term: Pyrexia ([4]; Total, n = 13): 2 (15.4) n (%)
- AE by preferred term: Upper respiratory tract infection ([4]; Total, n = 13): 2 (15.4) n (%)
- AEs leading to discontinuation of study treatment, number of events (nE) ([4]; Total, n = 13): 1
- AEs leading to discontinuation of study treatment, number of patients ([4]; Total, n = 13): 1 (7.7) nS (%)
- AEs of mild intensity, number of events (nE) ([4]; Total, n = 13): 35
- AEs of mild intensity, number of patients ([4]; Total, n = 13): 8 (61.5) nS (%)
- AEs of moderate intensity, number of events (nE) ([4]; Total, n = 13): 3
- AEs of moderate intensity, number of patients ([4]; Total, n = 13): 2 (15.4) nS (%)
- AEs of severe/serious intensity, number of events (nE) ([4]; Total, n = 13): 0
- AEs of severe/serious intensity, number of patients ([4]; Total, n = 13): 0 nS (%)
- Study drug-related AEs leading to discontinuation of study treatment, number of events (nE) ([4]; Total, n = 13): 1
- Study drug-related AEs leading to discontinuation of study treatment, number of patients ([4]; Total, n = 13): 1 (7.7) nS (%)
- Study drug-related AEs, number of events (nE) ([4]; Total, n = 13): 9
- Study drug-related AEs, number of patients ([4]; Total, n = 13): 4 (30.8) nS (%)
- Total AEs, number of events (nE) ([4]; Total, n = 13): 38
- Total AEs, number of patients ([4]; Total, n = 13): 9 nS (%) and 9 (69.2) nS (%)
- Study drug-related AEs, number of patients ([4]; Total, n = 13, listed as iptacopan): 4 nS (%)
- Dose dependence of the AE profile of the 2 cohorts ([4]; in vivo): no dose-dependent changes in the AE profile
- Severe or serious AEs ([4]; until data cutoff): no severe or serious AEs
- Breakthrough hemolysis [4, 10]: no breakthrough hemolysis was observed; also recorded: no thromboembolic events or breakthrough hemolysis were reported
- Severe or serious AEs [4, 10]: no severe or serious adverse events reported; also recorded: no serious nor severe AEs
- Thromboembolic events ([4]; until data cutoff, no prophylactic anticoagulation): No thromboembolic events were reported; also recorded: no thromboembolic events were observed; also recorded: no thromboembolic events or breakthrough hemolysis were reported
- Dose proportionality of exposure (AUClast and Cmax) ([5]; 25 to 200 mg twice daily): underproportional in relationship to dose
- Mean trough level exposures ([5]; doses of ≥50 mg twice daily, steady state): ≥ 900 ng/mL
- AUC(0-t) ([5]; human, plasma, oral, 25 mg): 6290 ng·h/mL
- AUC(0-t) ([5]; human, plasma, oral, 200 mg): 19900 ng·h/mL
- Cmax ([5]; human, plasma, oral, 200 mg): 4520 ng/mL
- Suppression of alternative pathway activity (Wieslab assay) [6]: near-maximal inhibition
- Bb levels [7]: decreased rapidly
- Absorption [8, 11]: high absorption
- Clearance [8, 11]: moderate clearance
- Direct renal excretion (share of clearance) [8]: ~25%
- Ethnic sensitivity [8]: no ethnic sensitivity
- Food effect [8]: no food effect
- Terminal half-life in human plasma [8]: approximately 20 hours
- Effect of iptacopan add-on on hemolysis and Hb levels [9]: significant reductions in both intra- and extravascular hemolysis and transfusion-free improvements in Hb levels
